Results as given in ChEMBL document CHEMBL1128411, “Conformationally defined 6-s-trans-retinoic acid analogs. 2. Selective agonists for nuclear receptor binding and transcriptional activity” (J Med Chem, 1995).

Experiments:
[1] = target: T1, Cellular retinoic acid-binding protein 2 (Mus musculus, UniProt P22935); assay: Binding affinity for mouse Cytoplasmic retinoic acid binding protein type 2
T1 sequence (P22935 whole entry): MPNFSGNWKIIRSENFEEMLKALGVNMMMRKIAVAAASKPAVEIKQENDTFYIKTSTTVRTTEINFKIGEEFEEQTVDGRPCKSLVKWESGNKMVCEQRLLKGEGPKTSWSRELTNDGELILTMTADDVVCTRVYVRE
Method in brief: (§1)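 Equilibrium fluorometric titration at 25 °C of recombinant E. coli-expressed apo-proteins (mCRABP-I, mCRABP-II, or hRXRα DEF ligand-binding domain). Ligands came from ethanol stocks, with concentrations set by UV/vis in hexane. Tryptophan fluorescence quenching was read and corrected for inner filter effects. A survey was run at 10^-6 M protein to check stoichiometry.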

[2] = target: T2, Retinoic acid receptor RXR-alpha (Homo sapiens, UniProt P19793); assay: Binding affinity for human Retinoid X receptor RXR alpha; method in brief: as §1
T2 sequence (P19793 whole entry): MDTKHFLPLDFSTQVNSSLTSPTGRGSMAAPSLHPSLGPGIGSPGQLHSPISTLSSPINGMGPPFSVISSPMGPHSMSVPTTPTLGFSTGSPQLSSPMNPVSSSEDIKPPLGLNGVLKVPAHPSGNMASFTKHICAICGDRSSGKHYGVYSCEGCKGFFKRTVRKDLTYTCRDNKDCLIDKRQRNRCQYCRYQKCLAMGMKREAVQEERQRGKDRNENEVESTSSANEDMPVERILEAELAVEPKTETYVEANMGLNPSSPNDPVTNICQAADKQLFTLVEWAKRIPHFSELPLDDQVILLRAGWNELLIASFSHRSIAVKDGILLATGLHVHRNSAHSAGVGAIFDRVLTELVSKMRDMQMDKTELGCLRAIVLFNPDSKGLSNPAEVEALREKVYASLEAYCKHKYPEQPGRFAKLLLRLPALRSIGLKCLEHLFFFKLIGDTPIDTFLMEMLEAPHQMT

[3] = target: Cellular retinoic acid-binding protein 1 (Mus musculus, UniProt P62965); assay: Binding affinity for mouse Cytoplasmic retinoic acid binding protein type 1; method in brief: as §1
[4] = target: T3, Retinoic acid receptor beta (Mus musculus, UniProt P22605); assay: Inhibition of murine Retinoic acid receptor RAR beta
T3 sequence (P22605 whole entry): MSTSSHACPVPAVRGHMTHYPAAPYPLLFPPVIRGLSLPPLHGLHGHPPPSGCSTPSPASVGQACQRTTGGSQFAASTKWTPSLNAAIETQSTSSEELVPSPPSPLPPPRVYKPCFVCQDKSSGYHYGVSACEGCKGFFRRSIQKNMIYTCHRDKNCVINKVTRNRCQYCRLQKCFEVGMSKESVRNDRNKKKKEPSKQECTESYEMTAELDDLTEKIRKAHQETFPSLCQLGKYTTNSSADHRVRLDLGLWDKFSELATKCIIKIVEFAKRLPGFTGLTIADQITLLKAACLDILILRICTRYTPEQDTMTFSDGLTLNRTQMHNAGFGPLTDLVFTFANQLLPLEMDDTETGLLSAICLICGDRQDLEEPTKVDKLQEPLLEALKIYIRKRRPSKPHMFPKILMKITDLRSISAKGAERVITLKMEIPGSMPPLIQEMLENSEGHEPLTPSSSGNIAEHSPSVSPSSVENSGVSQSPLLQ
Method in brief: (§2)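 Nucleosol fractions from COS-1 cells transfected with mouse RARα, β or γ cDNA in pSG5 were incubated with 5 nM [3H]-(all-E)-RA at 4 °C for 4 h. Competitor in ethanol was added at nine concentrations (0–10 μM) in duplicate. Bound label was separated on PD-10 desalting columns and counted by scintillation. IC50 came from a fit of percent specific binding.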

[5] = target: T4, Retinoic acid receptor gamma (Mus musculus, UniProt P18911); assay: Inhibition of binding to murine Retinoic acid receptor RAR gamma; method in brief: as §2
T4 sequence (P18911 whole entry): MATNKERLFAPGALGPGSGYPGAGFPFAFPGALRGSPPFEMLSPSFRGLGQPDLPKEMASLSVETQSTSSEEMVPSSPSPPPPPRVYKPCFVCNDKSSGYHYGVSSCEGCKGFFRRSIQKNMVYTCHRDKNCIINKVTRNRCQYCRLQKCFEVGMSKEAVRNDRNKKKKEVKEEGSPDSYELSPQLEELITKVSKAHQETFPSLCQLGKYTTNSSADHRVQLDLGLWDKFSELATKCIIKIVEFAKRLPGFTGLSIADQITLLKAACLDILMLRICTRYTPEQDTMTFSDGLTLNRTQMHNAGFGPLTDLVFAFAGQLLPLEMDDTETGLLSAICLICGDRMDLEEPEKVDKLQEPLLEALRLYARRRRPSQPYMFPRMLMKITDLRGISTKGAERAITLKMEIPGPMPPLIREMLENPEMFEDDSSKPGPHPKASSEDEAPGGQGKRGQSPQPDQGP

[6] = target: T5, Retinoic acid receptor RXR-alpha (Mus musculus, UniProt P28700); assay: Inhibition of binding to murine Retinoid X receptor RXR alpha
T5 sequence (P28700 whole entry): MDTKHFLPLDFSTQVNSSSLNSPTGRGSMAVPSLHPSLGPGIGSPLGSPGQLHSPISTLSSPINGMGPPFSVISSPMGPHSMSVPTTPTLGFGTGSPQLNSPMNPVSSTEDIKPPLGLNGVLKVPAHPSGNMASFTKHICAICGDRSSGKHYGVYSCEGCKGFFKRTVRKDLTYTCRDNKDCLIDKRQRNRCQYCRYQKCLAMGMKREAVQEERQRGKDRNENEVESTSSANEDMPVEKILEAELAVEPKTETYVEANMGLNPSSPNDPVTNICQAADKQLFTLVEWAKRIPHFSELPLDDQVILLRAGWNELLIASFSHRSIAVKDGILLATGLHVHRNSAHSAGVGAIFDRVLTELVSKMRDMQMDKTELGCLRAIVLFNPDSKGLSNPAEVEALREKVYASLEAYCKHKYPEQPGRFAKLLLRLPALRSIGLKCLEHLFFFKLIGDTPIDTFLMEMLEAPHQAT

Sequence of Cellular retinoic acid-binding protein 1 (P62965 whole entry): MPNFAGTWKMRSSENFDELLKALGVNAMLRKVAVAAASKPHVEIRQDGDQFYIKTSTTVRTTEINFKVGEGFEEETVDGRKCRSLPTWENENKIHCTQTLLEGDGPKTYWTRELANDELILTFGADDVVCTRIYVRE

Kd [1]: 1.4 nM
Kd [2]: > 200 nM
Kd [3]: 0.3 nM
IC50 [4]: 6 nM
IC50 [5]: 10 nM
IC50 [6]: > 1000 nM
Compound: CCC1=C(C(C)C)/C(=C/C(C)=C/C=C/C(C)=C/C(=O)O)CCC1
